In publication PMC4404408 (Journal of acquired immune deficiency syndromes (1999), 2014):
Several values for one entry are separate records, joined by “and”; a condition that tells them apart may be missing. Identical values can stand only once. Like-named read-outs stand apart in the source and are kept apart here. Values belong to the compound of their own block, whether it stands above or below them.

Legend:
[1] = Phase I open-label drug interaction PK study, arm B
[2] = human, in vivo
[3] = Phase I open-label drug interaction PK study, arm A; details: for Cmax: in vivo
[4] = cited from earlier work
[5] = human, in vivo; remark: listed apart in the source
[6] = Fasting lipid profile, calculated LDL-C; type: in vivo, healthy adult HIV-1 seronegative volunteers
Procedure, shortened: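 Healthy HIV-seronegative volunteers aged 18–60 (BMI 18–25, ≥50 kg) took pitavastatin with observed dosing on day 4. They then took EFV 600 mg (arm A, night) or DRV/ritonavir 800/100 mg (arm B, morning) on days 5–14, plus pitavastatin 2 mg on days 15–18. Fasting serum total cholesterol, triglycerides and HDL were measured enzymatically on days 0, 4, 14 and 18, and LDL-C was calculated by the Friedewald equation.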

[7] = coadministered with pitavastatin vs DRV/r alone, nonsignificant
[8] = pitavastatin 4 mg daily with DRV/r 800/100 mg, healthy volunteers
[9] = pitavastatin 4 mg once daily and lopinavir/r 400/100 mg twice a day, healthy volunteers

- Increase in DRV mean AUC0-τ [1, 7]: 8% and < 10%
- Increase in DRV mean Cmax [1, 7]: 3% and < 10%
- DRV mean plasma concentrations, alone vs coadministered ([1]; with pitavastatin, Fig. 3B): remained similar
Compound: CC(C)CN(C[C@@H](O)[C@H](Cc1ccccc1)NC(=O)O[C@H]1CO[C@H]2OCC[C@H]21)S(=O)(=O)c1ccc(N)cc1 [DRV, darunavir]

Compound: O=C1Nc2ccc(Cl)cc2[C@@](C#CC2CC2)(C(F)(F)F)O1 [EFV, efavirenz]
- EFV AUC0-τ geometric mean ratio (90% CI) [2]: 0.90 (0.75 to 1.06)
- EFV mean plasma concentrations, alone vs coadministered [2]: remained similar throughout the entire 24-hour PK period
- EFV AUC0-τ, geometric mean ([3]; EFV 600 mg with pitavastatin 2 mg, day 18, N=14): 44400 ng·h/mL
- EFV Tmax, median (IQR) ([3]; EFV only, day 14, N=14): 2.0 (0.9 to 3.0) h
- Cmax ([3]; human): 3720 ng/mL
- Cmax ([3]; human, 600 mg): 4150 ng/mL
- AUC ([3]; human, plasma, oral, 600 mg): 49500 ng·h/mL
- Tmax ([3]; human, plasma, oral, EFV Tmax, median (IQR), EFV with pitavastatin, day 18, N=14): 1.5 h

Compound: CC[C@H](C)C(=O)O[C@H]1C[C@H](O)C=C2C=C[C@H](C)[C@H](CC[C@@H](O)C[C@@H](O)CC(=O)O)[C@H]21 [pravastatin]
- Decrease of statin AUC by EFV ([4]; coadministered with EFV): 40%
- Increase of pravastatin AUC ([4]; coadministration with lopinavir/ritonavir): 33%
- Reduction of pravastatin exposure ([4]; combined with nelfinavir or saquinavir): about 50%
- Increase of pravastatin AUC ([4]; in the presence of DRV/r): 81%

- Pitavastatin lactone median Tmax [5]: 2.0 h
Compound: O=C1C[C@H](O)C[C@@H](/C=C/c2c(C3CC3)nc3ccccc3c2-c2ccc(F)cc2)O1 [pitavastatin lactone]

Compound: O=C(O)C[C@H](O)C[C@H](O)/C=C/c1c(C2CC2)nc2ccccc2c1-c1ccc(F)cc1 [Pitavastatin, pitavastatin]
- Change in mean LDL ([6]; day 0-4, pitavastatin only, arms A and B): decreased
- Change in mean LDL ([6]; day 14 to day 18, pitavastatin and either EFV or DRV/r): decreased
- Pitavastatin Tmax, median (IQR) [2]: 2.0 (0.9 to 3.0) h
- Increase in pitavastatin AUC ([4]; combined with ritonavir-boosted atazanavir): 31%
- Safety of concomitant administration ([4]; lopinavir/ritonavir in combination with pitavastatin): safe and well tolerated
- Change in pitavastatin Cmax [4, 8]: minimal or no change
- Reduction in pitavastatin AUC0-τ [4, 8]: 26%
- Change of pitavastatin Cmax [4, 9]: unaffected
- Reduction of pitavastatin AUC [4, 9]: ~ 20%
- Pitavastatin mean plasma concentrations, alone vs coadministered ([1]; with DRV/r, 24-hour PK period, Fig. 3A): similar
